# Source: PubChem
# Myeloid diff 2 – myeloid differentiation induction | 360,000 compounds, 1% hits | ER-HoxA9 myeloid progenitors, lysozyme-GFP differentiation, flow cytometry | calls only at 10 µM;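 active = normalized GFP-positive differentiation at or above the plate's own cutoff, the solvent-only control mean plus 3 SD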;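 also: cells exposed to compound for four days before flow analysis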
# Granule exo inh – blocks lytic granule exocytosis. AID 651702. 360,000 compounds, 0.66% hits. inhibition, % at 10 µM. TALL-104 LAMP-1 surface exposure, flow cytometry; cells stimulated with thapsigargin and PMA;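 active = inhibition above about 55%, limit read from the data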
# CendR NRP1 mod – NRP-1/CendR interaction modulation; O14786; FAM-RPARPAR peptide binding to NRP-1, fluorescence polarization; inhibition, % at 25 µM; 360,000 compounds, 0.85% hits; AID 602438;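 active = inhibition or corrected inhibition above about 18%, plus a signal ratio from 0.5 to 1.5, limit read from the data, passing the limit was not always enough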
# Arrestin-AP2 inh – inhibitors of human beta-arrestin and AP2 interaction | FITC-arrestin peptide / GST-AP2 beads, flow cytometry; AP2 beta2 appendage carries R879A mutation | inhibition, % at 10 µM | 340,000 compounds, 0.31% hits | AID 504490;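 active = inhibition above a set limit, near 3 SD of compounds lacking own fluorescence, cut at about 54% in these data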
#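 System: GST-tagged AP2 beta2-adaptin appendage (R879A) on 4 µm glutathione beads / Reagent: FITC-arrestin peptide, 50 nM / Detection: HyperCyt-sampled flow cytometry, FL1 channel, ex 488/em 535 nm / Timing: 12 min plus 1 h, RT / Buffer or medium: PBS plus Tween 20 (0.05%) and BSA (0.1%)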
# ATG4B inh – blocks human ATG4B protease cleavage of LC3 substrate; inhibition, % at 8.33 µM; ATG4B cleavage of LC3-PLA2, NBD-HPC fluorescence, 1 h; 340,000 compounds, 0.51% hits; in the data active = inhibition above about 40%
# ABCB6 inh MLPCN – human ABCB6 transporter inhibition. Q9NP58. K562-ABCB6 porphyrin accumulation, flow cytometry, 1 h; hits give low values. fluorescence ratio to DMSO, % at 10 µM. 360,000 compounds, 0.19% hits. AID 602162;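 active = fluorescence ratio to DMSO below 75%, the collection mean minus 3 SD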;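 also: signal is porphyrin accumulated inside mitochondria; lower ratio means ABCB6 inhibition with less porphyrin fluorescence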
# Arr-AP2 CP1 – human beta-arrestin and AP2 interaction inhibition, cherry pick. inhibition, % at 10 µM. GST-AP2 beads, FITC arrestin peptide binding, flow cytometry; GST-fused beta2-adaptin appendage, R879A mutant. 1,300 compounds, 2% hits. shares compounds with Arrestin-AP2 inh;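 active = inhibition above a set limit, roughly 3 SD of non-fluorescent compound noise, cut at about 38% in these data; inactive = inhibition at or below that limit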;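 also: loss of bead fluorescence from 50 nM FITC arrestin peptide bound to appendage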
# GST-FITC bead – counter-screen for beta-arrestin AP2 inhibitors: GST-GSH bead binding; shares compounds with Arrestin-AP2 inh; GST-fluorescein binding to GSH beads, fluorescence; inhibition, % at 10 µM; 1,300 compounds, 2% hits; AID 588338;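 active = inhibition above 50%, about 3 SD of the inhibition seen with non-fluorescent compounds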;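 also: fluorescein maleimide labelled GST captured on 4 micron glutathione beads; higher means more loss of bead fluorescence from quenching or blocked binding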
# Numbers stand for hits; 0 = inactive; - = no result given. Shown are actives, neighbours in structure and some others; about 3.3% of the full set was active somewhere.
SMILES,Myeloid diff 2,Granule exo inh,CendR NRP1 mod,Arrestin-AP2 inh,ATG4B inh,ABCB6 inh MLPCN,Arr-AP2 CP1,GST-FITC bead
Cc1ccc(NC(=O)CNS(=O)(=O)c2ccc(F)cc2)cc1C,0,0,0,55.3,0,0,0,0
COc1ccc(CNS(=O)(=O)c2ccc(-n3cnnn3)c(C)c2)cc1,0,0,0,0,0,0,-,-
COc1ccc(N2CCN(S(=O)(=O)CCNC(=O)/C=C/c3ccc4c(c3)OCO4)CC2)cc1,0,0,0,63.4,0,0,0,0
COc1ccccc1OCC(=O)Nc1ccc2c(c1)OCO2,0,0,0,0,0,0,-,-
O=C(NCC(=O)N1CCCCCC1)c1ccc(Br)cc1,0,0,0,0,0,0,-,-
COc1ccc(OCC(=O)Nc2cc3oc4ccccc4c3cc2OC)cc1,0,0,0,0,0,0,0,0
Cc1csc(NC(=O)c2ccc(Cn3nc(C)c(Br)c3C)o2)n1,0,0,0,58,0,0,0,0
COc1cc2c(cc1NC(=O)Nc1cccc(C)c1)oc1ccccc12,0,0,0,0,0,0,0,0
CN(C)C(CNC(=O)CNC(=O)c1ccc2ccccc2c1)c1ccccc1 (centres undefined),-,0,0,58.6,0,0,0,0
O=C(O)COCC(=O)Nc1ccc2c(c1)ncn2CCc1ccccc1,0,0,0,57.5,0,0,0,0
CC1CCN(S(=O)(=O)c2ccc(NC(=O)CN3CCCC(C)C3)cc2)CC1 (centres undefined),0,0,0,0,0,0,-,-
COc1ccc(C(O)(c2ccccc2)C(C(=O)O)c2ccccc2)cc1 (centres undefined),0,0,0,0,0,0,-,-
CC(=O)N(C)c1ccc(NC(=O)c2ccc([N+](=O)[O-])cc2Cl)cc1,0,0,0,69.2,0,0,0,0
CC[C@]12c3[nH]c4ccc(OC)cc4c3CCN1C(=O)C(CC(=O)NCCCn1ccnc1)C[C@@H]2C(=O)N1CCN(C(=O)c2ccco2)CC1 (some centres undefined),0,0,0,0,-,0,-,-
COc1ccc2c3c(cccc13)N(C)N=C2C,0,0,63.0,61.6,0,0,0,0
O=C(Nc1cc([N+](=O)[O-])ccc1Cl)c1ccc2c(c1)OCO2,0,0,0,89.5,0,0,0,0
CCCc1cc(=O)oc2c(CN3CCN(C)CC3)c(O)ccc12,0,0,0,0,0,0,-,-
O=c1ccn([C@@H]2O[C@H](COS(=O)(=O)O)[C@@H](O)[C@H]2O)c(=O)[nH]1,0,0,0,0,0,0,-,-
Cc1ccc(S(=O)(=O)c2c(C)cc(C)nc2N2CCCCC2)cc1,0,0,0,69.7,0,0,0,0
O=C(NC1CCCc2ccccc21)c1ccccc1 (centres undefined),0,0,0,0,0,0,-,-
CC(=O)Nc1ccc(NC(=O)C(C)OC(=O)c2ccc3[nH]c(C)c(C)c3c2)cc1 (centres undefined),0,0,0,57.0,0,0,0,0
CCC(C)(C)NC(=O)CN(CCc1cccc(C)c1)C(=O)c1csnn1,0,0,0,0,0,0,-,-
CC(C)(C)NC(=O)NC(=O)CN1CCCCCCC1,0,0,0,61.9,0,0,0,0
COc1ccc(/C=C/C(=O)c2ccccc2)cc1COc1ccccc1F,0,0,0,56.1,0,0,0,0
CN(C)c1ccc(/C=N/NC(=O)C(O)(c2ccccc2)c2ccccc2)o1,0,0,0,61.1,0,0,0,0
CCOC(=O)/C=C1\SCC(=O)N1CC(=O)NC(C)c1ccc(F)cc1 (centres undefined),0,0,0,0,0,0,-,-
O=C(COc1ccccc1Cl)N(Cc1cccs1)C1CCS(=O)(=O)C1 (centres undefined),0,0,0,57.6,0,0,0,0
CC(=O)Nc1ccc(Oc2ccc(NC(C)=O)c(NC(C)=O)c2)cc1,0,0,0,0,0,0,-,-
COC(=O)c1cc(-n2cccc2)ccc1N1CCOCC1,0,0,0,0,0,0,-,-
CCc1ccccc1NC(=O)CNC(=O)c1cn(Cc2ccccc2)nc1-c1cccnc1,0,0,0,64,0,0,0,0
